Our source for the MIC, Ratio and Activity values is ChEMBL document CHEMBL4052686, “Synthesis and antibacterial activity of 5-methylphenanthridium derivatives as FtsZ inhibitors” (2017).

Calls of active or inactive are those of the source. The calls are words filed in the database; no cut-off is given here. A value given as a limit tells only on which side of the number the result lay.

Experiment [1] has as its system Bacillus subtilis. The experiment in a line: Antibacterial activity against penicillin-susceptible Bacillus subtilis ATCC 9372 incubated for 24 hrs by tube-dilution method. It is filed as functional. Particulars: ATCC 9372, 24 h. In outline:
(§1)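 MIC by tube dilution per NCCLS; B. subtilis ATCC9372, E. coli ATCC25922, P. aeruginosa ATCC27853 and S. aureus ATCC25923 are penicillin-susceptible strains.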

Experiment [2] has as its system Escherichia coli. The experiment in a line: Antibacterial activity against penicillin-susceptible Escherichia coli ATCC 25922 incubated for 24 hrs by tube-dilution method. It is filed as functional. Particulars: ATCC 25922, 24 h. Put shortly:
as §1

Experiment [3] has as its system Pseudomonas aeruginosa. The experiment in a line: Antibacterial activity against penicillin-susceptible Pseudomonas aeruginosa ATCC 27853 incubated for 24 hrs by tube-dilution method. It is filed as functional. Particulars: ATCC 27853, 24 h. In outline:
as §1

In experiment [4] the test system is Staphylococcus aureus. Briefly: Antibacterial activity against penicillin-susceptible Staphylococcus aureus ATCC 25923 incubated for 24 hrs by tube-dilution method. It is filed as functional. The settings on record: ATCC 25923, 24 h. In outline:
as §1

In experiment [5] the test system is Staphylococcus aureus. Briefly: Antibacterial activity against […] Staphylococcus aureus ATCC 29213 incubated for 24 hrs by tube-dilution method. The format is functional. The settings on record: ATCC 29213, 24 h. Put shortly:
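Broth tube-dilution MIC run as NCCLS recommends, against the […] S. aureus strain ATCC29213.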

For experiment [6], the system named is Staphylococcus aureus. The experiment in a line: Antibacterial activity against penicillin-resistant Staphylococcus aureus clinical isolates incubated for 24 hrs by tube-dilution method. It is filed as functional.
Experiment [7] has as its system Staphylococcus epidermidis. Briefly: Antibacterial activity against penicillin-resistant Staphylococcus epidermidis clinical isolates incubated for 24 hrs by tube-dilution method. It is filed as functional.
Experiment [8] deals with Streptococcus pyogenes. The experiment in a line: Antibacterial activity against penicillin-susceptible Streptococcus pyogenes clinical isolates incubated for 24 hrs by tube-dilution method. The format is functional.
Experiment [9] has as its system Streptococcus pyogenes. The experiment in a line: Antibacterial activity against penicillin-resistant Streptococcus pyogenes clinical isolates incubated for 24 hrs by tube-dilution method. It is filed as functional.
The subject of experiment [10] is Bacillus subtilis. The experiment in a line: Inhibition of FtsZ in penicillin-susceptible Bacillus subtilis ATCC 9372 assessed as lowest drug concentration causing inhibition of cell division incubated for 5 hrs by phase-contrast light microscopy. In outline:
(§2)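 Cell division inhibition judged from bacterial cell morphology under phase-contrast light microscopy, scored as lowest concentration altering division; penicillin-susceptible strains B. subtilis ATCC9372, E. coli ATCC25922, P. aeruginosa ATCC27853, S. aureus ATCC25923.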

Experiment [11] has as its system Streptococcus pyogenes. Briefly: Potency index, ratio of MIC for oxacillin sodium to MIC for test compound against penicillin-susceptible Streptococcus pyogenes clinical isolates incubated for 24 hrs by tube-dilution method. It is filed as functional.
The test system of experiment [12] is Escherichia coli. Briefly: Inhibition of FtsZ in penicillin-susceptible Escherichia coli ATCC 25922 assessed as lowest drug concentration causing inhibition of cell division incubated for 5 hrs by phase-contrast light microscopy. In outline:
as §2

The subject of experiment [13] is Pseudomonas aeruginosa. The experiment in a line: Inhibition of FtsZ in penicillin-susceptible Pseudomonas aeruginosa ATCC 27853 assessed as lowest drug concentration causing inhibition of cell division incubated for 5 hrs by phase-contrast light microscopy. In outline: as §2
Experiment [14] deals with Streptococcus pyogenes. The experiment in a line: Potency index, ratio of MIC for sanguinarine to MIC for test compound against penicillin-susceptible Streptococcus pyogenes clinical isolates incubated for 24 hrs by tube-dilution method. The format is functional.
Experiment [15] deals with Staphylococcus aureus. The experiment in a line: Inhibition of FtsZ in penicillin-susceptible Staphylococcus aureus ATCC 25923 assessed as lowest drug concentration causing inhibition of cell division incubated for 5 hrs by phase-contrast light microscopy. In outline:
as §2

Experiment [16] has as its system Bacillus subtilis. Briefly: Potency index, ratio of MIC for curcumin to MIC for test compound against penicillin-susceptible Bacillus subtilis ATCC 9372 incubated for 24 hrs by tube-dilution method. It is filed as functional.
Experiment [17] concerns Bacillus subtilis. The experiment in a line: Potency index, ratio of MIC for sanguinarine to MIC for test compound against penicillin-susceptible Bacillus subtilis ATCC 9372 incubated for 24 hrs by tube-dilution method. It is filed as functional.
Experiment [18] relates to Bacillus subtilis. The experiment in a line: Potency index, ratio of MIC for ciprofloxaxin to MIC for test compound against penicillin-susceptible Bacillus subtilis ATCC 9372 incubated for 24 hrs by tube-dilution method. The format is functional.
Experiment [19] relates to Bacillus subtilis. The experiment in a line: Potency index, ratio of MIC for oxacillin sodium to MIC for test compound against penicillin-susceptible Bacillus subtilis ATCC 9372 incubated for 24 hrs by tube-dilution method. The format is functional.
Experiment [20] is filed under the species Sus scrofa. The experiment in a line: Induction of porcine tubulin polymerisation at 2 times MIC for penicillin-resistant Staphylococcus aureus by fluorescence microscopy. In outline:
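Polymerisation of mammalian tubulin measured with a commercial tubulin assay kit, read by fluorescence of the kit reporter, with paclitaxel as the positive control for enhanced polymerisation.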

For the compound `Cc1cccc2c3ccccc3c[n+](C)c12.[Cl-]`, the MIC in [1] was 4 µg/mL; in experiment [2], over 128 µg/mL; in experiment [3], over 128 µg/mL; in [4], 128 µg/mL; in experiment [5], over 128 µg/mL; in experiment [6], 4 µg/mL. The MIC in experiment [7] was 128 µg/mL; in experiment [8] it was 4 µg/mL; in experiment [9], 8 µg/mL; in [10], 4 µg/mL; in experiment [12], over 128 µg/mL; in experiment [13], over 128 µg/mL. Moreover, the MIC in experiment [15] came out at 128 µg/mL. Moreover, the Ratio in experiment [11] was found to be 4; in [14], 2; in experiment [16] it was 8; in experiment [17] it was 2; in [18], 2; in [19] it was 2. The result in experiment [20] was inactive.
In the case of `COc1cc(OC)c2c(c1)c1ccccc1c[n+]2C.[Cl-]`, the MIC in experiment [1] is 4 µg/mL; in experiment [2] it was over 128 µg/mL; in experiment [3] it was over 128 µg/mL; in experiment [4] it was 128 µg/mL; in experiment [5] it was 32 µg/mL; in experiment [6] it was 4 µg/mL. In addition, the MIC in [7] was 64 µg/mL; in experiment [8], 4 µg/mL; in [9], 8 µg/mL; in experiment [10], 2 µg/mL; in experiment [12], over 128 µg/mL; in experiment [13], 128 µg/mL. The MIC in experiment [15] is 128 µg/mL. The Ratio in experiment [11] was determined as 4; in experiment [14], 2; in [16] it was 8; in [17], 2; in experiment [18] it was 2; in [19], 2. Also, in experiment [20], the result was inactive.
As for `Cc1cc(C)c2c(c1)c1ccccc1c[n+]2C.[Cl-]`, the MIC in experiment [1] is 4 µg/mL; in experiment [2] it was over 128 µg/mL; in [3] it was over 128 µg/mL; in experiment [4] it was 64 µg/mL; in experiment [5], 32 µg/mL; in experiment [6], 4 µg/mL. The MIC was 128 µg/mL in [7]; 4 µg/mL in experiment [8]; 8 µg/mL in experiment [9]; 2 µg/mL in experiment [10]; over 128 µg/mL in [12]; 128 µg/mL in experiment [13]. The MIC in experiment [15] was determined as 64 µg/mL. In addition, the Ratio in experiment [11] was determined as 4; in experiment [14], 2; in [16], 8; in [17], 2; in experiment [18] it was 2; in experiment [19] it was 2. Moreover, in [20], the result was inactive.
Take `Cc1ccc2c(c1)c1ccccc1c[n+]2C.[Cl-]`: the MIC was 4 µg/mL in experiment [1]; over 128 µg/mL in experiment [2]; over 128 µg/mL in [3]; 64 µg/mL in experiment [4]; 128 µg/mL in experiment [5]; 4 µg/mL in [6]. Further, the MIC is 128 µg/mL in experiment [7]; 4 µg/mL in [8]; 8 µg/mL in [9]; 4 µg/mL in experiment [10]; over 128 µg/mL in experiment [12]; over 128 µg/mL in experiment [13]. Besides, the MIC in experiment [15] amounted to 32 µg/mL. The Ratio in experiment [11] was found to be 4; in [14], 2; in experiment [16], 8; in experiment [17], 2; in [18], 2; in experiment [19] it was 2. Also, the outcome in experiment [20] was inactive.
